We go through 36 molecules from ChEMBL document CHEMBL2202977, “Optimization and structure-activity relationships of a series of potent inhibitors of methicillin-resistant Staphylococcus aureus (MRSA) pyruvate kinase as novel antimicrobial agents” (Bioorg Med Chem, 2012).

Converted amounts (≈) assume the structure as drawn.

For assay [1], the target named is T1, Pyruvate kinase (Staphylococcus aureus (strain MRSA252)) (UniProt Q6GG09).
T1 sequence (whole entry): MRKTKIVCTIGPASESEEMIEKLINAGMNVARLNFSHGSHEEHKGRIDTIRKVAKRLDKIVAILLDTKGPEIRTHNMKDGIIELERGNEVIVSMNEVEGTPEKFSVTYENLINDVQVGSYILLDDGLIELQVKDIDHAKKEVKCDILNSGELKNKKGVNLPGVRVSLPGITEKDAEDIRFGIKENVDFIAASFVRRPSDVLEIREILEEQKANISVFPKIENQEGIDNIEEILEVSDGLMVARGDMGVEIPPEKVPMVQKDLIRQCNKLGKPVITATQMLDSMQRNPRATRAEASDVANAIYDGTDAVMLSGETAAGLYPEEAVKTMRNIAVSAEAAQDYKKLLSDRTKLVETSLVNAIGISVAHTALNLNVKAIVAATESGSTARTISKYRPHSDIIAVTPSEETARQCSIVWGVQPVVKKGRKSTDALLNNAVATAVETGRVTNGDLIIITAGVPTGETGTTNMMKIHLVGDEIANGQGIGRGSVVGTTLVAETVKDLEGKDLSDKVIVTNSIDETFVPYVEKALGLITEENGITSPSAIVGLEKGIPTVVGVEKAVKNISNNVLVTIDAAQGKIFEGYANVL
Description: Inhibition of methicillin-resistant Staphylococcus aureus 252 pyruvate kinase at 10 uM by LDH assay. The settings on record: Staphylococcus aureus subsp. aureus MRSA252. A digest of the protocol: (§1)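 MRSA pyruvate kinase activity was measured by a previously described procedure. IC50 was calculated from triplicate 15-point titrations, or averaged over n such determinations. Where no IC50 was obtained, the value is % inhibition at the highest concentration tested.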

The target of assay [2] is Pyruvate kinase PKM (Homo sapiens) (UniProt P14618). Description: Inhibition of human pyruvate kinase M1 at 10 uM by LDH assay. In short, it runs like this:
(§2)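 Selected compounds were tested against mammalian PK isoforms M1, M2, R and L at the highest concentration, 10 µM. Results are given as percent inhibition.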

For assay [3], the target named is Pyruvate kinase PKLR (Homo sapiens) (UniProt P30613). The assay can be described thus: Inhibition of human pyruvate kinase R at 10 uM by LDH assay. A digest of the protocol: as §2
Sequence of Pyruvate kinase PKLR (Homo sapiens) (P30613 whole entry, looked up): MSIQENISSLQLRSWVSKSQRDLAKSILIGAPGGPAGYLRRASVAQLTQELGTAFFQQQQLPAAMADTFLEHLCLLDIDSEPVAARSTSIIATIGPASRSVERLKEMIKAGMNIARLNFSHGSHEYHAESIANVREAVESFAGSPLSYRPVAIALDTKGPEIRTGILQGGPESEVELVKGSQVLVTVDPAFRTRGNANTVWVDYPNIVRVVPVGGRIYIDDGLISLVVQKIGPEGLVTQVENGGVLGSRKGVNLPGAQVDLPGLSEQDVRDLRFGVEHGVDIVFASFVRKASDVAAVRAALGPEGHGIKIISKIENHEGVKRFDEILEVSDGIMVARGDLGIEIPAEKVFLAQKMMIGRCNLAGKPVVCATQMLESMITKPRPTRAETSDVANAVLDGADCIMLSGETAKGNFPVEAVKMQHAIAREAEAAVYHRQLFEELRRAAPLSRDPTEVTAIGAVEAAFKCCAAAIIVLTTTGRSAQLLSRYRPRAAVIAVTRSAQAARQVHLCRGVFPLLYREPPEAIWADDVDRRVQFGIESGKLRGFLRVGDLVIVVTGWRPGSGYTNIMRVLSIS
The target is the same in assay [4]. Description: Inhibition of human pyruvate kinase L at 10 uM by LDH assay. A digest of the protocol:
as §2

For assay [5], the system named is Staphylococcus aureus. The assay can be described thus: Antimicrobial activity against Staphylococcus aureus RN4220 after 24 hrs broth microdilution method. The class given is functional. In short, it runs like this: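 MIC taken as the minimum concentration giving >98% growth inhibition of the named S. aureus strain (RN4220, ATCC 25923 or ATCC 29213). Values are single determinations or averages of n determinations. Vancomycin was run as control.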

Assay [6] has as its target T2, Pyruvate kinase (Staphylococcus aureus (strain MRSA252), UniProt Q6GG09).
T2 sequence (Q6GG09 whole entry): T1 sequence (whole entry)
The assay can be described thus: Inhibition of methicillin-resistant Staphylococcus aureus 252 pyruvate kinase by LDH assay. More on the design: species or system Staphylococcus aureus subsp. aureus MRSA252. A digest of the protocol: as §1

The target of assay [7] is Pyruvate kinase PKM (Homo sapiens) (UniProt P14618). The assay can be described thus: Inhibition of human pyruvate kinase M2 at 10 uM by LDH assay. A digest of the protocol: as §2
Sequence of Pyruvate kinase PKM (Homo sapiens) (P14618 2-531 limits assumed): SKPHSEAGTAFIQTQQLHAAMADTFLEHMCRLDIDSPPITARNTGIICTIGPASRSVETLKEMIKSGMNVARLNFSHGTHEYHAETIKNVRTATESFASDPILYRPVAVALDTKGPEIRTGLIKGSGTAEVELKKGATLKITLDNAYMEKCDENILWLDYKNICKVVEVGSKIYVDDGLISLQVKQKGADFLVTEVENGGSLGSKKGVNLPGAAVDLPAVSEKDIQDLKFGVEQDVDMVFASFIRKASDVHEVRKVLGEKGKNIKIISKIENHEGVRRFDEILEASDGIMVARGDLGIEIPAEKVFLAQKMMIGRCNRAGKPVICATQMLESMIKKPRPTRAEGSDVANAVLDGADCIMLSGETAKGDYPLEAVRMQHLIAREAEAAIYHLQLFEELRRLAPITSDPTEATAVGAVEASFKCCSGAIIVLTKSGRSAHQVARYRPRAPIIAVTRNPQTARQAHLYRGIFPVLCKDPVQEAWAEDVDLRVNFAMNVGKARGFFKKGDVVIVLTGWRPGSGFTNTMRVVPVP

Consider `CC(=NNC(=O)c1cc(Br)ccc1O)c1cc2cc(F)ccc2n1C` (mixture of isomers), for which the inhibition was 96.1% in assay [1], -4.5% in assay [2], -2.9% in assay [3] and -2.3% in assay [4]. The “MIC>98” value in assay [5] is 3.3 µg/mL. Besides, in assay [6], the IC50 stood at 165 nM.
In turn, `C/C(=N\NC(=O)c1ccc(Br)cc1O)c1cc2ccccc2[nH]1` yielded an IC50 in assay [6] of 1310 nM.
With `COc1ccc(Br)cc1S(=O)(=O)N/N=C(\C)c1cc2c(F)c(F)ccc2[nH]1`, in assay [1], the inhibition came to 11%.
Turning to `COc1ccc2[nH]c(/C(C)=N/NC(=O)c3cc(Br)ccc3O)cc2c1`, the inhibition in assay [1] came out at 89.3%; in assay [2] it was 7.2%; in assay [3], 5.2%; in assay [4], 3.9%; in assay [7], 2.2%. Besides, the “MIC>98” value in assay [5] was above 80 µg/mL. The molecule further registered an IC50 in assay [6] of 178 nM.
Take `C/C(=N\NC(=O)c1cc(Br)ccc1O)c1cc2cc(I)ccc2[nH]1`: the “MIC>98” value in assay [5] was above 64 µg/mL. The same molecule returned an IC50 in assay [6] of 43 nM.
The matching figures for `CC(=NNC(=O)c1cc(Br)ccc1O)c1nc2ccccc2s1`: above 78 µg/mL and 224 nM.
The matching figures for `C/C(=N\NC(=O)c1cc(Br)cc(Br)c1O)c1cc2ccccc2[nH]1`: 64 µg/mL (≈ 142 µM) and 74 nM.
`C/C(=N\NC(=O)c1cc(Br)ccc1O)c1cc2cc(Br)ccc2[nH]1`: the inhibition in assay [1] turned out to be 72.2%; in assay [2] it was 21.6%; in assay [3] it was 10.7%; in assay [4] it was 6.8%; in assay [7], 8.3%. The “MIC>98” value in assay [5] was above 226 µg/mL. In assay [6], this molecule displayed a half-inhibitory concentration (IC50) of 49 nM.
On to `COc1ccc(Br)cc1C(=O)O/N=C(\C)c1cc2ccccc2n1C`, for which the inhibition in assay [1] is 33%. In addition, the “MIC>98” value in assay [5] was above 161 µg/mL.
For the molecule `C/C(=N\NC(=O)c1cc(Br)ccc1O)c1cc2cc(F)ccc2[nH]1`, the inhibition in assay [1] is 97%; in assay [2] it was -4.6%; in assay [3], -1.6%; in assay [4], -0.5%; in assay [7], 0.4%. The “MIC>98” value in assay [5] was above 195 µg/mL. The IC50 in assay [6] worked out at 49 nM.
As to `CC(=NNC(=O)c1cc(Br)ccc1O)c1cc2c(F)c(F)ccc2n1C` (mixture of isomers), the “MIC>98” value in assay [5] was determined as 2 µg/mL. In assay [6], this molecule gave a half-maximal inhibitory concentration (IC50) of 145 nM.
In the case of `COc1ccc(Br)cc1C(=O)N/N=C(\C)c1cc2ccccc2[nH]1`, the inhibition in assay [1] amounted to 83.4%; in assay [2] it was 29%; in assay [3], 31.9%; in assay [4] it was 27.2%; in assay [7], 16.1%. Besides, the “MIC>98” value in assay [5] is above 193 µg/mL. The molecule further registered an IC50 in assay [6] of 182 nM.
As for `CC(=NNC(=O)c1cc(Br)ccc1O)c1nc2ccccc2n1C` (mixture of isomers), the inhibition in assay [2] is -3%; in assay [3] it was 7.1%; in assay [4] it was -1.3%; in assay [7] it was 0.5%. In addition, in assay [5], the “MIC>98” value is above 194 µg/mL. Further, half-maximal inhibition in assay [6] (IC50) required 227 nM.
Turning to `C/C(=N\NC(=O)c1ccccc1)c1cc2ccccc2[nH]1`, the inhibition in assay [1] turned out to be 28%. Further, in assay [5], the “MIC>98” value is above 139 µg/mL.
Regarding `COc1ccc(Br)cc1S(=O)(=O)N/N=C(\C)c1cc2ccccc2[nH]1`, the inhibition in assay [1] is 12%.
On to `C#CCOc1ccccc1C(=O)N/N=C(\C)c1cc2cc(Br)ccc2[nH]1`, for which the inhibition turned out to be 93.2% in assay [1]; 20.2% in assay [2]; 24% in assay [3]; 23.1% in assay [4]; 2.5% in assay [7]. Further, in assay [5], the “MIC>98” value was above 205 µg/mL. In addition, inhibition in assay [6] was half-maximal at 64 nM (IC50).
As to `C/C(=N\NC(=O)c1cccc(Br)c1)c1cc2ccccc2[nH]1`, the “MIC>98” value in assay [5] is above 178 µg/mL. It took 8150 nM to reach half-maximal inhibition in assay [6] (IC50).
The matching figures for `C/C(=N\NC(=O)c1cc(Br)ccc1O)c1cc2cc(F)c(F)cc2[nH]1`: above 82 µg/mL and 20 nM.
The matching figures for `COc1cc(O)c(C(=O)N/N=C(\C)c2cc3ccccc3[nH]2)cc1Br`: above 161 µg/mL and 324 nM.
Consider `CC(=NNC(=O)c1cc(Br)ccc1O)c1cc2cc(Cl)ccc2n1C` (mixture of isomers), for which the inhibition is 92.3% in assay [1]; 14.8% in assay [2]; 6.9% in assay [3]; 5.7% in assay [4]; 3.7% in assay [7]. Besides, in assay [5], the “MIC>98” value came out at 1.3 µg/mL. In addition, it took 228 nM to reach half-maximal inhibition in assay [6] (IC50).
`CCC(=NNC(=O)c1cc(Br)ccc1O)c1cc2ccccc2n1C` (mixture of isomers): the inhibition in assay [1] was 99.1%; in assay [2], -4.3%; in assay [3], -1.9%; in assay [4], 2.7%; in assay [7], -1.5%. In addition, the MIC>98 in assay [5] worked out at 5 µg/mL. The IC50 in assay [6] came out at 461 nM.
`COc1ccc2c(c1)cc(C(C)=NNC(=O)c1cc(Br)ccc1O)n2C` (mixture of isomers): the inhibition in assay [1] was 71.3%; in assay [2], -2.8%; in assay [3], 5.5%; in assay [4], 2.8%. Further, the “MIC>98” value in assay [5] came out at 10.4 µg/mL. This molecule also returned an IC50 in assay [6] of 794 nM.
In the case of `CC/C(=N\NC(=O)c1cc(Br)ccc1O)c1cc2ccccc2[nH]1`, the inhibition in assay [1] is 99.2%; in assay [2] it was 6.6%; in assay [3] it was 4.8%; in assay [4], 3.6%; in assay [7] it was -2.4%. Besides, the “MIC>98” value in assay [5] came out at 9.7 µg/mL (≈ 25.1 µM). The molecule further had an IC50 in assay [6] of 126 nM.
For the molecule `C/C(=N\NC(=O)c1cc(Br)ccc1O)c1cc2ccccc2s1`, the inhibition in assay [1] is 96.4%; in assay [2] it was 10.2%; in assay [3], 12.5%; in assay [4], 7.3%; in assay [7] it was -1.1%. For the same molecule, in assay [5], the “MIC>98” value was above 195 µg/mL. This molecule also had an IC50 in assay [6] of 286 nM.
`C/C(=N\NC(=O)c1cc(-c2ccccc2)ccc1O)c1cc2ccccc2[nH]1`: the inhibition in assay [1] worked out at 20%.
As to `C/C(=N\OC(=O)c1cc(Br)ccc1O)c1cc2ccccc2n1C`, the inhibition in assay [1] is 34%. In addition, the “MIC>98” value in assay [5] was above 155 µg/mL.
Regarding `CC(=NNC(=O)c1cc(Br)ccc1O)c1cc2ccc(Br)cc2n1C` (mixture of isomers), in assay [5], the “MIC>98” value worked out at 1 µg/mL. In assay [6], this molecule gave a 50% inhibitory concentration (IC50) of 17 nM.
For `C/C(=N\NC(=O)c1cc(C(C)C)cc(C(C)C)c1O)c1cc2ccccc2[nH]1`, in assay [1], the inhibition came out at 40%.
As for `CC(=NNC(=O)c1cc(Br)ccc1O)c1cc2cc(F)c(F)cc2n1C` (mixture of isomers), the inhibition is 95.4% in assay [1], 9% in assay [3], -2.4% in assay [4] and -8.1% in assay [7]. Besides, the “MIC>98” value in assay [5] was determined as 1.6 µg/mL. Also, it took 61 nM to reach half-maximal inhibition in assay [6] (IC50).
In the case of `CC(=NNC(=O)c1cc(Br)ccc1O)c1cc2cc(Br)ccc2n1C` (mixture of isomers), the inhibition in assay [2] was 19.5%; in assay [3], 14.2%; in assay [4], 9.2%; in assay [7], 11.9%. In addition, the “MIC>98” value in assay [5] stood at 1.4 µg/mL. The same molecule returned an IC50 in assay [6] of 146 nM.
As to `Cn1c(C=NNC(=O)c2cc(Br)ccc2O)cc2ccccc21` (mixture of isomers), the “MIC>98” value in assay [5] is above 186 µg/mL. In assay [6], this molecule displayed an IC50 of 3090 nM.
Consider `C/C(=N\NC(=O)c1ccccn1)c1cc2ccccc2[nH]1`, for which, in assay [1], the inhibition was determined as 15%. Also, the “MIC>98” value in assay [5] was above 139 µg/mL.
For `C/C(=N\NC(=O)c1cc(Br)ccc1O)c1cc2c(F)c(F)ccc2[nH]1`, the “MIC>98” value in assay [5] is 41 µg/mL (≈ 100 µM). For the same molecule, the midpoint of inhibition in assay [6], the IC50, lay at 24 nM.
The matching figures for `COc1cc(O)c(C(=O)NN=C(C)c2cc3ccccc3n2C)cc1Br` (mixture of isomers): above 167 µg/mL and 841 nM.
The matching figures for `C/C(=N\NC(=O)c1ccccc1O)c1cc2ccccc2[nH]1`: 59 µg/mL (≈ 201 µM) and 8620 nM.
As to `C/C(=N\NC(=O)c1cc(Br)ccc1O)c1cc2cc(C(F)(F)F)ccc2[nH]1`, the inhibition in assay [1] is 46%.
